High-throughput results from PubChem.
In the library only some 3.7% were active in any assay of this set; here they are far more common.
EP2 mod = EP2 receptor (human) modulation; P43116; EP2-expressing cells, cAMP HTRF FRET, PGE2 co-stimulation; induction, % at 25 µM; 0.83% of 260,000 active;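 active means compounds whose cAMP rise, as percent of the full-agonist control response, exceeds 60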;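 further: rat C6 glioma line stably carrying human EP2 under a CMV promoter; the protocol text gives 20 µM as final concentration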
Target sequence (P43116 whole entry, looked up): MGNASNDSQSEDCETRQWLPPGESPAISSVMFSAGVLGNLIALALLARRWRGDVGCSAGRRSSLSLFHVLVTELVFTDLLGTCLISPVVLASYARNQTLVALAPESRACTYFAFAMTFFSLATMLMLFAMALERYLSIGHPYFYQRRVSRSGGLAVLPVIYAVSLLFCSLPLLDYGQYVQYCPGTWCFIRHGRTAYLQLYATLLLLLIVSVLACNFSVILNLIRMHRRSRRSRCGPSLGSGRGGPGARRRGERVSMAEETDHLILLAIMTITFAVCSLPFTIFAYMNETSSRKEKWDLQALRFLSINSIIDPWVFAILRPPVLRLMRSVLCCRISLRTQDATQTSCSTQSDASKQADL
CHO parental Ca = counter-screen: ATP calcium response change in parental CHO cells; inhibition, % at 5.6 µM; AID 463079; parental CHO-K1, ATP-induced calcium, Fluo-8 fluorescence; 0.63% of 330,000 active;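 active means inhibition above that plate's mean sample inhibition plus 3 SD, cut at about 26% in these data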
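test system = CHO parental line | reagent = ATP stimulus | measured by = intracellular calcium via Fluo-8 no-wash fluorescent dye | control set = ATP and no-ATP DMSO wells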
PGE2 EP2 inh = EP2 receptor (human) inhibition | P43116 | C6 glioma cells expressing human EP2, cAMP TR-FRET; cells stimulated with saturating PGE2 | inhibition, % at 25 µM | 0.52% of 260,000 active | AID 1422;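 active means percent inhibition above 40 after rounding to a whole number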;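 further: rat C6 glioma host cells with rolipram phosphodiesterase inhibitor present; the protocol text gives 20 µM as final concentration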
OX1R antag-1 = OX1R (human) antagonism; O43613; inhibition, % at 6.6 µM; OX1R-expressing cells, FRET antagonist read-out; AID 485270; 1.8% of 330,000 active; in the data active means inhibition mostly above about 38%, no sharp cut-off; inactive means mostly below about 40%
GPR7 antagonist = human neuropeptides B/W receptor 1 antagonism | GPR7-expressing cells, fluorescence antagonist assay | inhibition, % at 4.4 µM | 1.1% of 290,000 active | AID 1861; in the data active means inhibition above about 16%, passing the limit was not always enough;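 further: cells stimulated with the agonist NPW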
OX1R antag-2 = antagonists of human orexin 1 receptor; O43613; CHO/OX1R cells, Fluo-8 calcium fluorescence, orexin A; inhibition, % at 5 µM; 0.43% of 330,000 active; AID 434989;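 active means inhibition above its plate's threshold, mean inhibition of all tested compounds on the plate plus 3 SD, cut at about 37% in these data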
GPR7 antag conf = confirmation of human GPR7 antagonists; shares compounds with GPR7 antagonist; GPR7-expressing cells, calcium fluorescence antagonist mode; 52% of 2,400 active; inhibition, % at 4.4 µM; in the data active means inhibition above about 24%;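 further: stimulated with the GPR7 agonist NPW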
MCHR1 antagonist = counter-screen for GPR7 antagonists: antagonists of human MCHR1 | shares compounds with GPR7 antagonist | MCHR1-expressing cells, fluorescence antagonist assay | inhibition, % at 4.4 µM | 62% of 2,400 active | AID 2148; in the data active means inhibition above about 22%
Numbers stand for hits; - = inactive; . = not tested or not shown.

SMILES	EP2 mod	CHO parental Ca	PGE2 EP2 inh	OX1R antag-1	GPR7 antagonist	OX1R antag-2	GPR7 antag conf	MCHR1 antagonist
S=C(NCC1CCCO1)N1CCN(c2nc(-c3ccc(Cl)cc3)cs2)CC1 (stereo unspecified)	-	-	-	-	21	-	58	72
Cn1c(N)c(C(=O)COC(=O)/C=C/c2ccc(S(=O)(=O)N3CCOCC3)cc2)c(=O)n(C)c1=O	-	-	-	-	24.0	-	-	-
CCN1C(=O)/C(=C2\C=Cc3ccccc3N2CC)SC1=S	-	-	-	-	-	-	.	.
Cc1cc(NC(=O)COC(=O)c2c(C)noc2C)ccc1Br	-	-	-	-	36.4	-	-	24.7
CCn1c(SCC(=O)Nc2ccc3[nH]c(=O)[nH]c3c2)nc2ccccc21	.	-	.	-	.	-	.	.
O=C(NC12CC3CC(CC(C3)C1)C2)OCCNC1CCCCC1	-	-	-	-	25.7	-	-	-
CCOc1ccc(N/C(=N/c2nc(C)cc(C)n2)NC(=O)CC)cc1	-	-	-	-	21	-	-	-
CC/C(=C\C(=O)c1cccnc1)Nc1cccc(O)c1	-	.	-	.	.	.	.	.
CCOc1ccccc1C(=O)NCC(=O)NCC1CCCCC1	.	-	.	-	-	-	.	.
CNC(=O)c1nc(C)n(-c2ccc([N+](=O)[O-])cc2)n1	-	-	-	-	-	-	.	.
Fc1cccc(/C=N/Nc2cc(N3CCOCC3)ncn2)c1	.	-	.	-	-	-	.	.
O=C(Cc1ccc(Cl)cc1Cl)Nc1ccncc1	.	-	.	-	-	-	.	.
Cc1ccc2c(c1)C(N1CCCC1=O)CC(c1ccco1)N2 (stereo unspecified)	-	-	-	-	31	-	-	-
COc1cc(CNCc2ccccn2)ccc1OCc1ccc(Cl)c(Cl)c1	-	-	-	-	24.2	-	-	68.4
COCCCNC(=O)C[C@H]1C[C@H](C(=O)N2CCOCC2)[C@@]2(C)c3[nH]c4ccc(Cl)cc4c3CCN2C1=O	.	-	.	-	.	-	.	.
Cc1ccc(-n2cccn2)c(CN2CCCC(C(=O)c3sccc3C)C2)c1 (stereo unspecified)	-	-	-	-	33	-	39	41
CC(C)c1nc(SCC(=O)c2c[nH]c3ccccc23)n[nH]1	-	-	-	-	32.6	-	-	-
CCCCNC1c2ccccc2C(=O)N1Cc1ccccc1 (stereo unspecified)	.	-	.	-	28	-	-	-
COc1ccc(-c2c[n+]3c(n2-c2ccc(C)cc2)CCCCC3)cc1	-	-	-	-	25	-	47	38
CCCC(c1nnnn1Cc1ccccc1)N(Cc1cc2cc(C)ccc2[nH]c1=O)C1CCCCC1 (stereo unspecified)	-	.	-	.	.	.	.	.
COc1ccccc1N1CCN(C(c2ccc(F)cc2)c2nnnn2C(C)C)CC1 (stereo unspecified)	-	.	-	.	43.0	.	-	-
Cc1cc(OC(=O)c2cccc(C(F)(F)F)c2)c([N+](=O)[O-])c(=O)[nH]1	.	-	.	-	-	-	.	.
COc1ccccc1N1CCN(C(=O)Nc2ccc([N+](=O)[O-])cc2)CC1	-	-	-	-	-	-	.	.
COC(=O)CC1COc2ccccc2N1S(=O)(=O)c1ccc(OC)cc1 (stereo unspecified)	.	-	.	-	-	-	.	.
CC(NC(=O)Cc1c(F)cccc1Cl)c1nc2cccnc2n1C(C)C (stereo unspecified)	-	.	.	.	.	.	.	.
SMILES	EP2 mod	CHO parental Ca	PGE2 EP2 inh	OX1R antag-1	GPR7 antagonist	OX1R antag-2	GPR7 antag conf	MCHR1 antagonist
O=C(N/N=C/c1ccncc1)c1ccccc1OCc1ccc(Br)cc1	-	-	-	-	31.3	-	25.3	42.7
CCCCN(CC)CCNC(=O)c1cc2c(C)nc3ccccc3c2o1	-	-	-	-	-	-	.	.
Cc1cccc(N(NC(=O)C(C)(C)O)C(=O)c2ccccc2)c1	-	-	-	-	-	-	.	.
Cc1c(C(=O)Nc2nc3ccccc3[nH]2)oc2c(Cl)cccc12	-	-	-	-	-	-	.	.
CC(=O)Nc1ccc(NC(=O)CSc2ccc(-c3cccs3)nn2)cc1	-	-	-	-	-	-	.	.
O=C(NCC(c1cccs1)N1CCOCC1)c1ccc(Cl)s1 (stereo unspecified)	-	-	-	-	-	-	.	.
O=S1(=O)CCN2C(Cc3ccc(SC(F)F)cc3)=CSC2=N1	-	-	-	-	24	-	-	-
S=C(Nc1ccc(Cl)c(Cl)c1)NC1CCN(Cc2ccccc2)CC1	-	92.9	-	-	32.9	95.6	70.1	94.4
COc1ccc(N(C)S(=O)(=O)c2ccc(Cl)c(C(=O)NCCc3ccc(Cl)cc3)c2)cc1	-	-	-	-	45	-	48	50
Clc1ccc(Oc2cnns2)cc1Cl	-	-	-	-	-	-	.	.
CCCNS(=O)(=O)c1ccc(CCC(=O)Nc2cc(Cl)ccc2Oc2ccccc2)cc1	-	.	-	.	-	.	.	.
CN(Cc1ccccc1)C(=O)CN1C(=O)c2ccccc2C1=O	.	-	.	-	-	-	.	.
N#CC(C#N)=C1C=C2C=C(N3CCCCC3)CCC2CC1 (stereo unspecified)	-	101	-	-	74	106	93	109
O=S(=O)(NC1CCCC1)c1ccc(S(=O)(=O)N2CCc3ccccc32)cc1	-	39	-	-	47	-	62	61
COc1ccc(C(=O)NCCc2ccccc2)cc1[N+](=O)[O-]	.	-	.	-	31.1	-	-	-
CC1CCN(CCOCCOc2ccc(Br)cc2Cl)CC1	-	-	-	-	28.6	-	31.6	36.7
Cn1c(Cc2cccc3ccccc23)nnc1SCc1ccc([N+](=O)[O-])cc1	-	-	-	-	29	-	-	-
CC(C)COCC(CN(Cc1ccccc1)c1ccccc1)N1CCCC1 (stereo unspecified)	-	-	-	-	46	-	48	31
COc1cccc(NC(=O)CN2C(=O)CSc3ccc(S(=O)(=O)N4CCOCC4)cc32)c1	.	-	.	-	-	-	.	.
Cc1cc(C)nc(/N=C(\N)Nc2ccc(-c3ccccc3)cc2)n1	-	-	-	-	65	-	65	81
O=NN(CCc1ccncc1)c1ccc(OCc2ccccc2)cc1	-	62.0	-	-	24.8	38.3	49.6	43.3
COc1ccc(Cc2nc3ccc(C(=O)NCCc4ccccn4)cc3o2)cc1OC	.	-	.	-	22	-	-	-
Clc1ccc(Cn2ncc3c(N4CCCC4)ncnc32)cc1	-	-	-	-	25	-	-	-
O=C(C[C@@H]1C/C=C\C[C@@H](Cc2ccc(F)cc2)C(=O)OC[C@H]2CCCN2C1=O)NCCO	.	-	.	-	.	-	.	.
